Rtt109 HAT inh – inhibitors of C. albicans Rtt109/Vps75 HAT, primary screen, biochemical, ThioGlo CoA-SH fluorescence, plate reader. Histone acetyltransferase RTT109 (Candida albicans (strain SC5314 / ATCC MYA-2876)), …. purified Rtt109/Vps75, 4 h. inhibition, % at 34.9 µM. 0.16% of 330,000 active. AID 540336, 2011;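 active means inhibition of at least 50% in every replicate; inconclusive means best replicate reaches 50% inhibition but some replicates fall short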
Glyco luc inh – increase of ERlucT glycosylation luciferase signal, primary screen, N-linked glycosylation inhibitor project, D54 ERlucT cells, luminescence, set 2. D54 ERlucT glycosylation luciferase reporter, 24 h; percent of 100 nM tunicamycin response. reporter increase, % at 12.5 µM. 0.23% of 360,000 active. AID 588692, 2011;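 active means mean luciferase reporter signal, scaled so untreated is 0 and the glycosylation-blocking control 100, at or above a set limit in every replicate; inconclusive means mean reaches the limit but not every replicate does; inactive means mean below the limit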;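 further: luciferase carries N-glycosylation sites so blocking glycosylation raises the light; 0% = median of neutral control wells and 100% = median of 100 nM tunicamycin wells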
SR-BI uptake up – activators of SR-BI mediated DiI-HDL uptake, primary screen, ldlA[mSR-BI] CHO cells, DiI fluorescence. 0.096% of 320,000 active. 3 h; 100 = double the neutral-control signal. activation, % at 12.5 µM;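 active means mean replicate activation of at least 60% and every replicate at or above 60%; inconclusive means mean or all-replicate condition met, but not both; inactive means mean below 60% and not all replicates reaching 60%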;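 further: 0% = median plate neutral-control signal and 100% = twice that signal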
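Test system: SR-BI-overexpressing, LDLR-lacking CHO cells; Medium: Ham's F12 with 0.5% BSA, HEPES 25 mM, pH 7.4; Schedule: 3 h, 37 °C; Technique: bottom-read fluorescence, 550/595 nm.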
PglD DTNB – C. jejuni PglD acetyltransferase inhibitors, primary screen, biochemical, DTNB colorimetric, single point | inhibition, % at 12.5 µM | 0.098% of 360,000 active | purified PglD enzyme, DTNB colorimetric CoA detection; in the data active means inhibition above about 16%, passing the limit was not always enough; inconclusive means no clear call, values can overlap the other calls
SR-BI HDL uptake – inhibitors of SR-BI mediated HDL lipid uptake, primary screen, ldlA[mSR-BI] cells, fluorescence, single point; Scavenger receptor class B member 1 (Mus musculus), Q61009; ldlA[mSR-BI] CHO cells, DiI-HDL uptake fluorescence, 3 h; inhibition, % at 12.5 µM; 0.96% of 320,000 active; AID 488896, 2010;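 active means mean replicate inhibition of at least 70% and a set share of replicates each scoring 70 or more; inconclusive means meets just one of the two criteria; inactive means fails both criteria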;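 further: 0% = median of neutral control wells and 100% = median of positive control wells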
Target sequence (Q61009 whole entry, looked up): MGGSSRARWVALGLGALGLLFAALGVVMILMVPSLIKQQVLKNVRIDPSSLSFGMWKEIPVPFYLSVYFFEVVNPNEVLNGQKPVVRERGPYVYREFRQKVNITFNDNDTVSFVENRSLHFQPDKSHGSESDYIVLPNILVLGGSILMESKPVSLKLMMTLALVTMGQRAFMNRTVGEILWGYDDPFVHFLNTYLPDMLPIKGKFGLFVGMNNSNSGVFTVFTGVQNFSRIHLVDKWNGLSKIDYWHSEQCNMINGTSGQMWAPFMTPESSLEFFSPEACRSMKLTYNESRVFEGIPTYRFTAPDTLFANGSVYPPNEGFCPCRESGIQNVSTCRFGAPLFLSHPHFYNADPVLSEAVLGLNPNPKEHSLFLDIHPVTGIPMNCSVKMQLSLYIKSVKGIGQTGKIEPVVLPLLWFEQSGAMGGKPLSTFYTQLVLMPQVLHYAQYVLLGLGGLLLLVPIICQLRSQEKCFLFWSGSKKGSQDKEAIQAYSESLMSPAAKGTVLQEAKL
HIV Env fusion – inhibitors of HIV-1 Env-driven cell-cell fusion, primary screen, HeLa-JRFL effector, CEM21 target cells, luciferase. inhibition, % at 12.3 µM. 1.1% of 360,000 active;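 active means mean replicate inhibition score of at least 50 and every replicate individually at or above 50; inconclusive means only one of the two criteria met; inactive means mean below 50 and not all replicates reaching 50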;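 further: 0% = plate neutral controls and 100% = maraviroc near 300 nM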
The depositor's hits bear a star; i = inactive; ? = inconclusive; · = no result shown; [ ] = another dose, or the depositor's remark. Sampled rows, rich in hits. Any-hit rate of the full collection: about 1.9%.

SMILES	Rtt109 HAT inh	Glyco luc inh	SR-BI uptake up	PglD DTNB	SR-BI HDL uptake	HIV Env fusion
CCNC(=O)c1cc2c(=O)n3cccc(C)c3nc2n(CCc2ccccc2)c1=N	-223	46*	4	-11	-4	·
CO[C@H]1CN(C)C(=O)c2cc(NC(=O)Nc3ccc(Cl)cc3)ccc2OC[C@H](C)N(C)C[C@@H]1C	·	·	·	1	·	5[16.7 µM]
O=C(C[C@H]1CC[C@H](NS(=O)(=O)c2cccc(F)c2)[C@@H](CO)O1)NCc1ccc2c(c1)OCO2	·	·	·	-1	·	-19[16.7 µM]
C[C@H](CO)N1C[C@H](C)[C@@H](CN(C)Cc2ccc(-c3ccccc3)cc2)Oc2ccc(NC(=O)Cc3ccccc3)cc2C1=O	·	·	·	·	·	-8[16.7 µM]
C[C@@H]1CN([C@@H](C)CO)S(=O)(=O)c2ccc(C3=CCCCC3)cc2O[C@@H]1CN(C)Cc1ccccn1	·	·	·	5	·	6[16.7 µM]
Cc1ccc(S(=O)(=O)N(C)C[C@@H]2Oc3ccc(NC(=O)CCC(F)(F)F)cc3CC(=O)N([C@@H](C)CO)C[C@@H]2C)cc1	-2	33*	5	-1	-5	·
CNC[C@H]1Oc2cc(C#CC3(O)CCCC3)ccc2S(=O)(=O)N([C@@H](C)CO)C[C@@H]1C	·	·	·	2	·	·
COc1ccc(O)c(/C=N/NC(=O)c2c(C)nnn2-c2nonc2N)c1	-8	-4	-101	·	101*	0
COC(=O)C1=C(C(=O)OC)[C@]2([C@H]3CC=CCN[C@@H](Cc4ccccc4)C(=O)N3Cc3ccccc3)C=C[C@H]1O2	7	-10	16	2	-16	58*
O=C(NCC[C@@H]1CC[C@H](NS(=O)(=O)c2cccc(F)c2)[C@H](CO)O1)C1CC1	·	·	·	0	·	-8[16.7 µM]
C/C(=N/NS(=O)(=O)c1ccc(Br)cc1)c1c[nH]c2ccccc12	18	2	12	2	-12	66*
O=C(Nc1cccc(S(=O)(=O)NC2=NCCCCC2)c1)c1cc(-c2ccccc2)nc2ccccc12	-2	5	-77	-2	77*	-8
CCOC(=O)c1c(NC(=O)C2=C(C)NC(=S)NC2c2ccc(F)cc2)sc(C)c1C (stereo not given)	10	-3	-71	·	71*	-9
C[C@@H]1CCCCO[C@H](CN(C)C(=O)C2CCCCC2)[C@@H](C)CN([C@@H](C)CO)C(=O)c2cc(NC(=O)Nc3ccc(F)cc3)ccc2O1	·	·	·	-4	·	57*[16.7 µM]
CS(=O)(=O)Nc1cccc2cccnc12	-6	4	11	7	-11	·
NC(=O)CSc1nnc(-c2ccccn2)n1Cc1ccco1	-1	2	13	7	-13	11
Cc1cccc(-n2c(O)c(C=Nc3ccccc3O)c3ccccc3c2=O)n1	-18	0	·	3	·	-20
COc1ccc(CN(C)C[C@@H]2OCCCC[C@@H](C)Oc3ccc(NS(=O)(=O)c4c(C)noc4C)cc3C(=O)N([C@H](C)CO)C[C@@H]2C)cc1	·	·	·	0	·	-8[16.7 µM]
O=C(NC1CCCCC1)C(c1cccnc1)N(C(=O)CCl)c1ccc(F)cc1 (stereo not given)	-35	11	18	-8	-18	·
COc1ccc(-c2cc(C)no2)cc1S(=O)(=O)Nc1cccc(C)c1	7	5	-3	1	3	-7
Cc1noc(C)c1S(=O)(=O)Nc1ccc2c(c1)C(=O)N([C@@H](C)CO)C[C@@H](C)[C@@H](CN(C)Cc1ccc(Oc3ccccc3)cc1)O2	·	·	·	-3	·	·
Cc1noc(C)c1S(=O)(=O)N(C)C[C@H]1OCCCC[C@@H](C)Oc2ccc(NC(=O)NC3CCCCC3)cc2C(=O)N([C@@H](C)CO)C[C@@H]1C	·	·	·	0	·	-6[16.7 µM]
C[C@@H]1CN([C@@H](C)CO)C(=O)CCCn2cc(nn2)CO[C@@H]1CN(C)C(=O)Nc1cccc(Oc2ccccn2)c1	·	·	·	-2	·	15[16.7 µM]
N#Cc1c(-c2ccccc2)nc(SCC(=O)N(c2ccccc2)c2ccccc2)[nH]c1=O	26	-1	4	4	-4	9
C/C(=N\O)c1cccc(Br)c1	3	2	11	·	-11	-10
SMILES	Rtt109 HAT inh	Glyco luc inh	SR-BI uptake up	PglD DTNB	SR-BI HDL uptake	HIV Env fusion
C[C@H]1CN([C@@H](C)CO)C(=O)Cc2cc(NS(=O)(=O)c3cn(C)cn3)ccc2O[C@@H]1CN(C)Cc1ccc(C(F)(F)F)cc1	·	·	·	·	·	-6[16.7 µM]
Cn1c(-c2ccc(Cl)cc2)ccc(C#N)c1=O	8	2	-11	·	11	75*
CCOC(=O)C1=C(CN2CCN(c3ccc(F)cc3)CC2)NC(=O)NC1c1cccs1 (stereo not given)	?	-2	-78	4	78*	-57
CCC(C)NC(=O)C1CCCN(S(=O)(=O)c2ccc3c(c2)CC(C)N3C(C)=O)C1 (stereo not given)	3	1	-1	-2	1	59*
CC(=O)Oc1cc2c(cc1Cl)C(c1cccs1)CC1(CC(C)(C)NC(=S)N1)O2 (stereo not given)	2	3	-75	·	75*	27
CCN1CCN(C(=O)C2CCN(C(=O)Nc3ccccc3)CC2)CC1	-7	2	10	4	-10	·
Cc1cc(NS(=O)(=O)c2ccc(NC(=O)c3oc4ccccc4c3C)cc2)no1	6	1	7	10	-7	57*
COc1ccc(C2=NOC(Cn3nc(-c4ccccc4)cc3C(=O)NCc3cccc(Br)c3)C2)cc1 (stereo not given)	-6	-2	-24	1	24	-1
CCCCCCCN(c1ccccc1)[C@@H]1C[C@H]2CCCC(=O)N3CC[C@@H](C1)[C@@H]23	5	-8	-25	-4	25	74*
COc1ccc(C(=O)CN2C(=O)c3ccccc3S2(=O)=O)cc1	·	-22	·	4	·	72*
COc1ccc(NC(C)=[N+](C)CCNS(=O)(=O)c2ccc(Cl)cc2)cc1Cl	2	-3	6	2	-6	i
COc1ccc(Br)cc1/C=C/C(=O)c1ccc(NC(C)=O)cc1	0	-13	-77	·	76*	-256
CC(C)OCCCNC(=O)c1c(N)n(/N=C/c2ccccn2)c2nc3ccccc3nc12	4	1	84*	-1	-84	-40
C[C@@H]1CCCCO[C@@H](CN(C)C(=O)Nc2ccccc2)[C@H](C)CN([C@@H](C)CO)C(=O)c2cc(NC(=O)CCC(F)(F)F)ccc2O1	·	·	·	0	·	-31[16.7 µM]
Cc1nn(-c2ccccc2)c(N2CCCC2)c1/C=N/Nc1ccc(S(N)(=O)=O)cc1[N+](=O)[O-]	-2	14	-80	·	80*	16
COc1cccc(C2CC(c3ccc(C)cc3)n3nc(N)nc3N2)c1 (stereo not given)	0	-6	-4	-2	4	66*
COc1ccccc1NC(=O)C(C)NC(c1ccccc1)c1ccccc1 (stereo not given)	-4	-1	-6	-6	6	59*
CCCN1[C@@H]2c3ccc(-c4cccnc4)c(=O)n3C[C@@H]2[C@@H](CO)[C@@H]1C(=O)NCCCN1CCOCC1	·	·	·	7	·	·
CCc1ccc(CNC(=O)Cc2ccc(NC(=O)C3=C(C)OCCS3)cc2)cc1	-8	31*	-23	0	23	i

Source: PubChem BioAssay (Broad Institute)
